Several values for one entry are separate records, joined by “and”; a condition that tells them apart may be missing. Equal values may be shown once.
How the values were obtained:
PTZ-induced convulsions = PTZ-induced convulsions in mice; assay type: in vivo; conditions: for average duration of seizure / latency time / seizure score / mortality: 5 mg/kg i.p., PTZ 70 mg/kg i.p., n = 10; for average duration of seizure / latency time / seizure score: mean ± SEM; for enhancement of latency time of PTZ-induced seizures compared with the standard LTG drug: vs LTG; for protection against PTZ-induced convulsions: dose of 5 mg/kg
Procedure, shortened: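 Overnight-fasted albino mice (n = 10 per group) received test compound at 5 mg/kg i.p., suspended in carboxymethylcellulose and sonicated. Controls were vehicle, PTZ alone and lamotrigine (dose-finding at 1–5 mg/kg). Clonic seizures were induced with PTZ 70 mg/kg i.p. Recorded: latency, convulsion duration, number of convulsions, protection, and a 0–6 seizure score (6 = death). Mean ± SEM; one-way ANOVA with Dunnett's test versus the PTZ group.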

[1] = test system: motor coordination on rotating rod; experiment: Neurotoxicity / minimal motor impairment, rotating rod; assay type: in vivo; conditions: rod observed 5 min, mean ± SEM, 10 mice
Procedure, shortened: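 White albino mice of either sex, 8–10 weeks, 25–35 g, were trained on a rotating rod (2.5 cm diameter, 25 cm high). After i.p. dosing (10, 30 or 50 mg/kg), motor coordination was scored over 5 min at 30 min and 4 h. Neurotoxicity meant failure to stay on the rod for 1 min. 10 mice per group; mean ± SEM.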

MCF-7 cell line = experiment: MTT cytotoxicity assay in MCF-7 cells; assay type: cell-based, human; conditions: for % inhibition/stimulation: conc. 30 μM
Procedure, shortened: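 MCF-7 cells grown in Eagle's MEM with 10% FBS, 1% penicillin/streptomycin, 0.1 mM non-essential amino acids, 10 μg/mL insulin and 1 mM sodium pyruvate at 37 °C, 5% CO2. Trypsin/EDTA-harvested cells were seeded at 6 × 10^4 cells/mL and incubated overnight. Test compound (1–30 μM, or a fixed 30 μM screen against doxorubicin) was applied for 48 h. MTT 0.5 mg/mL for 4 h, DMSO, A570; % inhibition and IC50.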

Molecule | average duration of seizure (PTZ-induced convulsions) [s] | latency time (PTZ-induced convulsions) [s] | seizure score (PTZ-induced convulsions) [counts] | mortality (PTZ-induced convulsions) [counts] | enhancement of latency time of PTZ-induced seizures compared with the standard LTG drug (PTZ-induced convulsions; 5 mg/kg) [%] | time on Rod ([1]; dose 10 mg/kg i.p.) [s] | time on Rod ([1]; dose 30 mg/kg i.p.) [s] | time on Rod ([1]; dose 50 mg/kg i.p.) [s] | IC50 ± SD (MCF-7 cell line; MCF-7, 1–30 μM, 48 h, MTT) | % inhibition/stimulation (MCF-7 cell line; 48 h, MTT) [%] | inhibition at 30 µM (MCF-7 cell line; Homo sapiens, MCF7, 48 h, read-out: % inhibition/stimulation) [%] | protection against PTZ-induced convulsions (PTZ-induced convulsions) [%] | latency time (PTZ-induced convulsions; listed as LTG control) [s] | decrease in the time duration of convulsions as compared to PTZ (negative control) (PTZ-induced convulsions; 5 mg/kg, vs PTZ negative control) [%] | mice protected from clonic convulsions (PTZ-induced convulsions; LTG monotherapy 5 mg/kg) [%] | highest nonprotective dose in the PTZ model (PTZ-induced convulsions; monotherapy, doses 1-5 mg/kg tested against clonic convulsions) [mg/kg] | IC50 (MCF-7 cell line; read-out: IC50 ± SD, MCF-7, 1–30 μM, 48 h, MTT) [µM] | time on Rod ([1]; dose 10 mg/kg i.p., 10 mg/kg) [s] | time on Rod ([1]; dose 30 mg/kg i.p., 30 mg/kg) [s] | time on Rod ([1]; dose 50 mg/kg i.p., 50 mg/kg)
(1E,2Z)-N-[6-(2,3-Dichlorophenyl)-5-{(E)-[(2E)-3-phenylprop-2-en-1-ylidene]amino}-1,2,4-triazin-3-yl]prop-2-en-1-imine Dibutyl Tin Dichloride Coordinate Complex of L1 [7a] | 110 ± 14.1 | 220.0 ± 72.7 | 12.0 ± 1.2 | 0.0 | 4 | 155.0 ± 97.5 | 130.6 ± 92.4 | 100.4 ± 87.7 | inactive | 0.00 |  |  |  |  |  |  |  |  |  | 
2,2′-{[6-(2,3-Dichlorophenyl)-1,2,4-triazine-3,5-diyl]bis[azanylylidene(E)methanylylidene]}diphenol Dibutyl Tin Dichloride Coordinate Complex [7b] | 99 ± 7.1 | 190.0 ± 70.1 | 12.0 ± 1.5 | 0.0 |  | 80.0 ± 27.6 | 68.9 ± 25.7 | 45.64 ± 19.3 | inactive | 0.00 |  |  |  |  |  |  |  |  |  | 
4-{[(3-{(E)-[(4-Hydroxy-3-methoxyphenyl)methylidene]amino}-6-(2,3-dichlorophenyl)-1,2,4-triazin-5-yl)imino]methyl}-2-methoxyphenol Copper Acetate Coordinate Complex [5c] | 115 ± 10.0 | 230.0 ± 70.1 | 10.0 ± 2.6 | 0.0 | 8 | 121.7 ± 98.3 | 90.0 ± 85.6 | 75.64 ± 52.7 | inactive | 0.00 |  |  |  |  |  |  |  |  |  | 
COc1cccc2c1C(=O)c1c(O)c3c(c(O)c1C2=O)C[C@@](O)(C(=O)CO)C[C@@H]3O[C@H]1C[C@H](N)[C@H](O)[C@H](C)O1 [doxorubicin (DOX), doxorubicin, reference compound] |  |  |  |  |  |  |  |  |  |  | 101 |  |  |  |  |  |  |  |  | 
2,2′-{[6-(2,3-Dichlorophenyl)-1,2,4-triazine-3,5-diyl]bis[azanylylidene(E)methanylylidene]}diphenol Copper Acetate Coordinate Complex [5b] | 97.5 ± 28.3 | 250.0 ± 88.3 | 11.0 ± 2.4 | 1 | 18 | 116.7 ± 94.3 | 100.0 ± 86.3 | 75.83 ± 54.3 | inactive | 0.00 |  | 90 |  |  |  |  |  |  |  | 
Nc1nnc(-c2cccc(Cl)c2Cl)c(N)n1 [LTG, 3,5-diamino-6-(2,3-dichlorophenyl)-1,2,4-triazine, reference compound] | 90 ± 3.5 | ~212 | 11.0 ± 2.3 | 0.0 |  | 290.0 ± 16.7 | 245.8 ± 15.4 | 200.7 ± 13.7 |  |  |  |  | 211.7 ± 98.1 | 42 | 6 | 5 |  |  |  | 
2,2′-{[6-(2,3-Dichlorophenyl)-1,2,4-Triazine-3,5-Diyl]bis[azanylylidene(E)methanylylidene]}diphenol Zinc Chloride Coordinate Complex [4b] | 81.5 ± 2.1 | 240.0 ± 10.3 | 10.0 ± 6.5 | 0.0 | 13 | 105.0 ± 98.5 | 80.6 ± 78.6 | 54.26 ± 42.3 | inactive | 0.00 |  |  |  |  |  |  |  |  |  | 
(1E,2Z)-N-[6-(2,3-Dichlorophenyl)-5-{(E)-[(2E)-3-phenylprop-2-en-1-ylidene]amino}-1,2,4-triazin-3-yl]prop-2-en-1-imine Silver Nitrate Coordinate Complex [6a] | 105 ± 7.1 | 180.0 ± 75.9 | 11.0 ± 2.3 | 1 |  | 141.7 ± 102.5 | 120.0 ± 98.7 | 75.8 ± 20.3 | inactive | 0.00 |  | 90 |  |  |  |  |  |  |  | 
2,2′-{[6-(2,3-Dichlorophenyl)-1,2,4-triazine-3,5-diyl]bis[azanylylidene(E)methanylylidene]}diphenol Silver Nitrate Coordinate Complex [6b] | 95 ± 10.5 | 330.0 ± 67.8 | 12.0 ± 1.8 | 0.0 | 56 | 153.3 ± 92.7 | 146.3 ± 90.9 | 130.0 ± 91.7 |  | 101.2 |  |  |  |  |  |  | 11.9 ± 0.27 |  |  | 
(1E,2Z)-N-[6-(2,3-Dichlorophenyl)-5-{(E)-[(2E)-3-phenylprop-2-en-1-ylidene]amino}-1,2,4-triazin-3-yl]prop-2-en-1-imine Copper Acetate Coordinate Complex [5a] | 81.5 ± 2.1 | 170.0 ± 45.2 | 11.0 ± 1.9 | 0.0 |  | 76.7 ± 19.7 | 55.9 ± 12.9 | 40.9 ± 10.7 | inactive | 0.00 |  |  |  |  |  |  |  |  |  | 
4-{[(3-{(E)-[(4-Hydroxy-3-methoxyphenyl)methylidene]amino}-6-(2,3-dichlorophenyl)-1,2,4-triazin-5-yl)imino]methyl}-2-methoxyphenol Zinc Chloride Coordinate Complex [4c] | 81.5 ± 1.5 | 250.0 ± 10.3 | 14.0 ± 3.7 | 0.0 | 18 | 80.0 ± 75.3 | 50.6 ± 42.5 | 30.65 ± 25.7 | inactive | 0.00 |  |  |  |  |  |  |  |  |  | 
Oc1ccccc1/C=N/c1nnc(-c2cccc(Cl)c2Cl)c(/N=C/c2ccccc2O)n1 [3b, 2,2′-{[6-(2,3-Dichlorophenyl)-1,2,4-triazine-3,5-diyl]bis[azanylylidene(E)methanylylidene]}diphenol] |  |  |  |  |  | 110.8 ± 98.6 | 90.5 ± 82.3 | 65.97 ± 54.9 |  |  |  |  |  |  |  |  |  |  |  | 
C1CCc2nnnn2CC1 [PTZ, pentylenetetrazole, reference compound] |  |  |  |  |  |  |  |  |  |  |  |  |  |  |  |  |  | 16.67 ± 8.165 | 10.46 ± 1.654 | 7.7 ± 2.4 s
4-{[(3-{(E)-[(4-Hydroxy-3-methoxyphenyl)methylidene]amino}-6-(2,3-dichlorophenyl)-1,2,4-triazin-5-yl)imino]methyl}-2-methoxyphenol Dibutyl Tin Dichloride Coordinate Complex [7c] | 125 ± 15.3 | 160.0 ± 49.0 | 11.0 ± 1.6 | 0.0 |  | 190.0 ± 74.6 | 167.4 ± 89.8 |  | inactive | 0.00 |  |  |  |  |  |  |  |  |  | 140.5 ± 94.9 s and 140.5 ± 94.0 s
COc1cc(C=Nc2nc(/N=C/c3ccc(O)c(OC)c3)nnc2-c2cccc(Cl)c2Cl)ccc1O [3c, 4-{[(3-{(E)-[(4-Hydroxy-3-methoxyphenyl)methylidene]amino}-6-(2,3-dichlorophenyl)-1,2,4-triazin-5-yl)imino]methyl}-2-methoxyphenol] |  |  |  |  |  | 140.7 ± 92.4 | 126.4 ± 88.0 | 100.0 ± 82.3 |  |  |  |  |  |  |  |  |  |  |  | 
